Source: ChEMBL document CHEMBL4725234, “Structure-activity relationship analyses of fusidic acid derivatives highlight crucial role of the C-21 carboxylic acid moiety to its anti-mycobacterial activity” (Bioorg Med Chem, 2020)
pIC50: −log10 of the molar value. In brackets after ≈: the same amount, converted by molar mass.

Legend:
[1] = system: CHO-K1; assay: Cytotoxicity against CHOK1 cells assessed as reduction in cell viability; format: cell-based; settings: Cricetulus griseus
[2] = system: Mycobacterium tuberculosis; assay: Antimycobacterial activity against Mycobacterium tuberculosis H37Rv; format: functional
Summary of the method: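 Drug-sensitive M. tuberculosis H37Rv grown in a glycerol-containing medium; MIC99 is the minimum concentration that inhibits growth of 99% of the bacterial population.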

| Structure (SMILES) | pIC50 [1] | MIC99 [2] [µM] |
| --- | --- | --- |
| CC(=O)O[C@H]1C[C@@]2(C)[C@@H](C[C@@H](O)[C@H]3[C@@]4(C)CC[C@@H](O)[C@@H](C)[C@@H]4CC[C@@]32C)/C1=C(\CCC=C(C)C)C(=O)NS(C)(=O)=O | < 3.77 | 80 (≈ 47.5 µg/mL) |
| CCS(=O)(=O)NNC(=O)/C(CCC=C(C)C)=C1\[C@@H](OC(C)=O)C[C@@]2(C)[C@H]1C[C@@H](O)[C@H]1[C@@]3(C)CC[C@@H](O)[C@@H](C)[C@@H]3CC[C@@]12C | 4.11 | 40 (≈ 24.9 µg/mL) |
| CC(=O)O[C@H]1C[C@@]2(C)[C@@H](C[C@@H](O)[C@H]3[C@@]4(C)CC[C@@H](O)[C@@H](C)[C@@H]4CC[C@@]32C)/C1=C(\CCC=C(C)C)C(=O)NNC(=O)c1cccs1 | 4.10 | 40 (≈ 25.6 µg/mL) |
| CC(=O)O[C@H]1C[C@@]2(C)[C@@H](C[C@@H](O)[C@H]3[C@@]4(C)CC[C@@H](O)[C@@H](C)[C@@H]4CC[C@@]32C)/C1=C(\CCC=C(C)C)C(=O)NS(=O)(=O)c1ccccc1 | 4.02 | > 125 |
| CC(=O)O[C@H]1C[C@@]2(C)[C@@H](C[C@@H](O)[C@H]3[C@@]4(C)CC[C@@H](O)[C@@H](C)[C@@H]4CC[C@@]32C)/C1=C(\CCC=C(C)C)C(=O)Nc1nn[nH]n1 | < 3.77 | 40 (≈ 23.4 µg/mL) |
| CC(=O)O[C@H]1C[C@@]2(C)[C@@H](C[C@@H](O)[C@H]3[C@@]4(C)CC[C@@H](O)[C@@H](C)[C@@H]4CC[C@@]32C)/C1=C(\CCC=C(C)C)C(=O)NC#N | < 3.73 | 40 (≈ 21.6 µg/mL) |
| CC(=O)O[C@H]1C[C@@]2(C)[C@@H](C[C@@H](O)[C@H]3[C@@]4(C)CC[C@@H](O)[C@@H](C)[C@@H]4CC[C@@]32C)/C1=C(\CCC=C(C)C)C(N)=O | 3.95 | > 125 |
| CC(=O)O[C@H]1C[C@@]2(C)[C@@H](C[C@@H](O)[C@H]3[C@@]4(C)CC[C@@H](O)[C@@H](C)[C@@H]4CC[C@@]32C)/C1=C(\CCC=C(C)C)C(=O)NS(=O)(=O)c1ccc(F)c(F)c1 | 4.09 | 20 (≈ 13.8 µg/mL) |
| CC(=O)O[C@H]1C[C@@]2(C)[C@@H](C[C@@H](O)[C@H]3[C@@]4(C)CC[C@@H](O)[C@@H](C)[C@@H]4CC[C@@]32C)/C1=C(\CCC=C(C)C)C(=O)NN | 3.95 | 40 (≈ 21.2 µg/mL) |
| CCCCCCCCCCCCCCNC(=O)/C(CCC=C(C)C)=C1\[C@@H](OC(C)=O)C[C@@]2(C)[C@H]1C[C@@H](O)[C@H]1[C@@]3(C)CC[C@@H](O)[C@@H](C)[C@@H]3CC[C@@]12C | < 3.85 | > 125 |
| CCCCCCCCCCCCCCCCNC(=O)/C(CCC=C(C)C)=C1\[C@@H](OC(C)=O)C[C@@]2(C)[C@H]1C[C@@H](O)[C@H]1[C@@]3(C)CC[C@@H](O)[C@@H](C)[C@@H]3CC[C@@]12C | < 3.87 | > 125 |
| CCCCCCCCCCCCNC(=O)/C(CCC=C(C)C)=C1\[C@@H](OC(C)=O)C[C@@]2(C)[C@H]1C[C@@H](O)[C@H]1[C@@]3(C)CC[C@@H](O)[C@@H](C)[C@@H]3CC[C@@]12C | < 3.84 | > 125 |
| CCCCCCCCCC(=O)O[C@@H]1CC[C@@]2(C)[C@@H](CC[C@@]3(C)[C@H]2[C@H](O)C[C@H]2/C(=C(\CCC=C(C)C)C(=O)O)[C@@H](OC(C)=O)C[C@@]23C)[C@@H]1C |  | > 125 |
| CC(=O)O[C@H]1C[C@@]2(C)[C@@H](C[C@@H](O)[C@H]3[C@@]4(C)CC[C@@H](OC(=O)c5ccc([N+](=O)[O-])cc5)[C@@H](C)[C@@H]4CC[C@@]32C)/C1=C(\CCC=C(C)C)C(=O)O |  | > 125 |
| CC(=O)O[C@H]1C[C@@]2(C)[C@@H](C[C@@H](O)[C@H]3[C@@]4(C)CC[C@@H](O)[C@@H](C)[C@@H]4CC[C@@]32C)/C1=C(\CCC=C(C)C)C(=O)N/N=C/c1ccncc1 |  | 20 (≈ 12.4 µg/mL) |
| CC(=O)O[C@H]1C[C@@]2(C)[C@@H](C[C@@H](O)[C@H]3[C@@]4(C)CC[C@@H](OC(=O)c5ccc(C(F)(F)F)cc5)[C@@H](C)[C@@H]4CC[C@@]32C)/C1=C(\CCC=C(C)C)C(=O)O |  | > 125 |
| CC(=O)O[C@H]1C[C@@]2(C)[C@@H](C[C@@H](O)[C@H]3[C@@]4(C)CC[C@@H](O)[C@@H](C)[C@@H]4CC[C@@]32C)/C1=C(\CCC=C(C)C)C(=O)NCCN1CCOCC1 |  | > 125 |
| CCC(=O)O[C@@H]1CC[C@@]2(C)[C@@H](CC[C@@]3(C)[C@H]2[C@H](O)C[C@H]2/C(=C(\CCC=C(C)C)C(=O)NN)[C@@H](OC(C)=O)C[C@@]23C)[C@@H]1C |  | 15.6 (≈ 9.15 µg/mL) |
| CC(=O)O[C@H]1C[C@@]2(C)[C@@H](C[C@@H](O)[C@H]3[C@@]4(C)CCC(=O)[C@@H](C)[C@@H]4CC[C@@]32C)/C1=C(\CCC=C(C)C)C(=O)NNS(C)(=O)=O |  | 62.5 (≈ 37.9 µg/mL) |
| CCCCC(=O)O[C@@H]1CC[C@@]2(C)[C@@H](CC[C@@]3(C)[C@H]2[C@H](O)C[C@H]2/C(=C(\CCC=C(C)C)C(=O)NN)[C@@H](OC(C)=O)C[C@@]23C)[C@@H]1C |  | 62.5 (≈ 38.4 µg/mL) |
| CCCCC(=O)O[C@@H]1CC[C@@]2(C)[C@@H](CC[C@@]3(C)[C@H]2[C@H](O)C[C@H]2/C(=C(\CCC=C(C)C)C(=O)NNS(C)(=O)=O)[C@@H](OC(C)=O)C[C@@]23C)[C@@H]1C |  | 62.5 (≈ 43.3 µg/mL) |

| Structure (SMILES) | pIC50 [1] | MIC99 [2] [µM] |
| --- | --- | --- |
| CC(=O)O[C@H]1C[C@@]2(C)[C@@H](C[C@@H](O)[C@H]3[C@@]4(C)CC[C@@H](OC(=O)c5ccncc5)[C@@H](C)[C@@H]4CC[C@@]32C)/C1=C(\CCC=C(C)C)C(=O)O |  | 31.3 (≈ 19.5 µg/mL) |
| CC(=O)O[C@H]1C[C@@]2(C)[C@@H](C[C@@H](O)[C@H]3[C@@]4(C)CC[C@@H](OC(=O)c5ccc(F)cc5)[C@@H](C)[C@@H]4CC[C@@]32C)/C1=C(\CCC=C(C)C)C(=O)O |  | > 125 |
| CO/N=C1\CC[C@@]2(C)[C@@H](CC[C@@]3(C)[C@H]2[C@H](O)C[C@H]2/C(=C(\CCC=C(C)C)C(=O)O)[C@@H](OC(C)=O)C[C@@]23C)[C@@H]1C |  | 20 (≈ 10.9 µg/mL) |
| CC(=O)O[C@H]1C[C@@]2(C)[C@@H](C[C@@H](O)[C@H]3[C@@]4(C)CC[C@@H](O)[C@@H](C)[C@@H]4CC[C@@]32C)/C1=C(\CCC=O)C(=O)O |  | 40 (≈ 19.6 µg/mL) |
| CC(=O)O[C@H]1C[C@@]2(C)[C@@H](CC(=O)[C@H]3[C@@]4(C)CCC(=O)[C@@H](C)[C@@H]4CC[C@@]32C)/C1=C(\CCC=C(C)C)C(=O)O |  | 11.9 (≈ 6.1 µg/mL) |
| CC(=O)O[C@H]1C[C@@]2(C)[C@@H](C[C@@H](O)[C@H]3[C@@]4(C)CC[C@@H](OC(=O)c5ccc(C)cc5)[C@@H](C)[C@@H]4CC[C@@]32C)/C1=C(\CCC=C(C)C)C(=O)O |  | 31.3 (≈ 19.9 µg/mL) |
| CC(=O)O[C@H]1C[C@@]2(C)[C@@H](C[C@@H](O)[C@H]3[C@@]4(C)CC[C@@H](O)[C@@H](C)[C@@H]4CC[C@@]32C)/C1=C(\CCC=C(C)C)C(=O)N1CC(O)C1 |  | 40 (≈ 22.9 µg/mL) |
| CC(=O)O[C@H]1C[C@@]2(C)[C@@H](C[C@@H](O)[C@H]3[C@@]4(C)CC[C@@H](O)[C@@H](C)[C@@H]4CC[C@@]32C)/C1=C(\CCC=C(C)C)C(=O)N1CCC(O)CC1 |  | 40 (≈ 24 µg/mL) |
| CC(=O)O[C@H]1C[C@@]2(C)[C@@H](C[C@@H](O)[C@H]3[C@@]4(C)CC[C@@H](O)[C@@H](C)[C@@H]4CC[C@@]32C)C1=O |  | > 125 |
| CC(=O)O[C@H]1C[C@@]2(C)[C@@H](C[C@@H](O)[C@H]3[C@@]4(C)CC[C@@H](O)[C@@H](C)[C@@H]4CC[C@@]32C)/C1=C(\CCC=C(C)C)C(=O)N/N=C/c1cccnc1 |  | 20 (≈ 12.4 µg/mL) |
| CC(=O)O[C@H]1C[C@@]2(C)[C@@H](C[C@@H](OC(C)=O)[C@H]3[C@@]4(C)CC[C@@H](OC(C)=O)[C@@H](C)[C@@H]4CC[C@@]32C)/C1=C(\CCC=C(C)C)C(=O)O |  | 52.5 (≈ 31.5 µg/mL) |
| CC(=O)O[C@H]1C[C@@]2(C)[C@@H](C[C@@H](O)[C@H]3[C@@]4(C)CC[C@@H](O)[C@@H](C)[C@@H]4CC[C@@]32C)/C1=C(\CCC=C(C)C)C(=O)NCCO |  | > 125 |
| CC(=O)O[C@H]1C[C@@]2(C)[C@@H](C[C@@H](O)[C@H]3[C@@]4(C)CC[C@@H](O)[C@@H](C)[C@@H]4CC[C@@]32C)/C1=C(\CCC=C(C)C)C(=O)NS(=O)(=O)c1ccc(C#N)cc1 |  | 125 (≈ 85.1 µg/mL) |
| CC(=O)O[C@H]1C[C@@]2(C)[C@@H](C[C@@H](O)[C@H]3[C@@]4(C)CC[C@@H](OC(=O)c5ccc(S(C)(=O)=O)cc5)[C@@H](C)[C@@H]4CC[C@@]32C)/C1=C(\CCC=C(C)C)C(=O)O |  | 31.3 (≈ 21.9 µg/mL) |
| CC(=O)O[C@H]1C[C@@]2(C)[C@@H](C[C@@H](O)[C@H]3[C@@]4(C)CC[C@@H](OC(=O)c5ccc(Br)cc5)[C@@H](C)[C@@H]4CC[C@@]32C)/C1=C(\CCC=C(C)C)C(=O)O |  | > 125 |
| CC(=O)O[C@H]1C[C@@]2(C)[C@@H](C[C@@H](O)[C@H]3[C@@]4(C)CC[C@@H](O)[C@@H](C)[C@@H]4CC[C@@]32C)/C1=C(\CCC=C(C)C)C(=O)NNS(C)(=O)=O | 4.04 | 10 (≈ 6.09 µg/mL) |
| CC(=O)O[C@H]1C[C@@]2(C)[C@@H](C[C@@H](O)[C@H]3[C@@]4(C)CC/C(=N\OCc5ccccc5)[C@@H](C)[C@@H]4CC[C@@]32C)/C1=C(\CCC=C(C)C)C(=O)O |  | 40 (≈ 24.8 µg/mL) |
| COc1ccc(S(=O)(=O)NC(=O)/C(CCC=C(C)C)=C2\[C@@H](OC(C)=O)C[C@@]3(C)[C@H]2C[C@@H](O)[C@H]2[C@@]4(C)CC[C@@H](O)[C@@H](C)[C@@H]4CC[C@@]23C)cc1 |  | 31.3 (≈ 21.5 µg/mL) |
| CCC(=O)O[C@@H]1CC[C@@]2(C)[C@@H](CC[C@@]3(C)[C@H]2[C@H](O)C[C@H]2/C(=C(\CCC=C(C)C)C(=O)NNS(C)(=O)=O)[C@@H](OC(C)=O)C[C@@]23C)[C@@H]1C |  | 7.81 (≈ 5.19 µg/mL) |
| CC[C@H]1CN2CCc3cc(OC)c(OC)cc3[C@@H]2C[C@@H]1C[C@H]1NCCc2cc(OC)c(OC)cc21 [EMETINE] | 6.40 |  |
| CO[C@H]1/C=C/O[C@@]2(C)Oc3c(C)c(O)c4c(O)c(c(/C=N/N5CCN(C)CC5)c(O)c4c3C2=O)NC(=O)/C(C)=C\C=C\[C@H](C)[C@H](O)[C@@H](C)[C@@H](O)[C@@H](C)[C@H](OC(C)=O)[C@@H]1C [RIFAMPIN] |  | 0.005 (≈ 0.00411 µg/mL) |
